# Tb MetRS inh: blocks T. brucei methionyl-tRNA synthetase activity; 360,000 tested, 0.4% active; purified T. brucei MetRS, ATP depletion, Kinase-Glo luminescence; inhibition, % at 11.9 µM; AID 624268;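 active means inhibition above a per-plate cutoff of the control wells' mean inhibition plus 3 SD, cut at about 5.5% in these data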;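 further: 0% = DMSO wells median and 100% = median of wells with control inhibitor compound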
#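 Assay system: T. brucei methionyl-tRNA synthetase, purified | Medium: HEPES buffer with MgCl2, KCl, DTT, spermine, BSA, pyrophosphatase | Compound: 11.9 µM single point | Incubation: 15 min enzyme-compound preincubation, 2 h reaction, 10 min detection, 25 °C | Measured by: Kinase-Glo luciferase luminescence reporting remaining unconsumed ATP | Measure: % inhibition normalized to control-well medians | Replication: Singlicate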
# AHR activator: activators of human aryl hydrocarbon receptor; 320,000 tested, 2.5% active; AID 2796; P35869; AHR-responsive luciferase reporter cells, luminescence; activation, % at 5 µM; in the data active means activation above about 47%;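 further: 0% = vehicle wells and 100% = reference agonist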
# Target sequence (P35869 whole entry, looked up): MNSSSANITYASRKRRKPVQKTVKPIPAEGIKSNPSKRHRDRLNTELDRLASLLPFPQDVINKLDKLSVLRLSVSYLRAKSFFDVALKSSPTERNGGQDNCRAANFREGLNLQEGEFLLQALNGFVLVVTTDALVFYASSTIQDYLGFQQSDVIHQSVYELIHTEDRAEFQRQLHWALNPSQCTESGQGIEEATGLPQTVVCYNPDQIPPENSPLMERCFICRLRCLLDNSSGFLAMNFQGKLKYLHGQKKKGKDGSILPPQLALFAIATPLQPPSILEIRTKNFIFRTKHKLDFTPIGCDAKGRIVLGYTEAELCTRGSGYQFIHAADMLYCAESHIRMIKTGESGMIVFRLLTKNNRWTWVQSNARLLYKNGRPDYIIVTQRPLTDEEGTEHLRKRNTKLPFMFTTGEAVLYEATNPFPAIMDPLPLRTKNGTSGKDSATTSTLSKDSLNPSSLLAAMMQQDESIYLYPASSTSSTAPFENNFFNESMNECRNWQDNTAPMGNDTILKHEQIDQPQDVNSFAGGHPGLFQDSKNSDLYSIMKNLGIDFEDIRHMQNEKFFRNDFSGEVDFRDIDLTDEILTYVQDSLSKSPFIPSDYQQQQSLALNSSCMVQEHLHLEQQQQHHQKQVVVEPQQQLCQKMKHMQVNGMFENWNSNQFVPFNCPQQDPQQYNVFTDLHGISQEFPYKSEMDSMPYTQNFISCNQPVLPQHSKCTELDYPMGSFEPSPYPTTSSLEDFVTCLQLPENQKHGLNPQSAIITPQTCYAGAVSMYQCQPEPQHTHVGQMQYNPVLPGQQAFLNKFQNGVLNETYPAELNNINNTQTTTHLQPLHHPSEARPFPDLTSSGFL
# AI-2 QS mod: modulators of Vibrio harveyi AI-2 quorum sensing system | Vibrio harveyi JMH597 AI-2 luminescence/OD600 ratio, 9 h; active compounds read low; strain lacks LuxN and CqsS sensors; 0 = neutral-control median | activity change, % at 7.5 µM | 300,000 tested, 0.4% active; in the data active means activity change below about -75%, passing the limit was not always enough;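 further: luminescence divided by OD600 gain over 9 h not by final OD600 alone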
# m5-HT2A agonist: agonists of mouse serotonin 5-HT2A receptor (HTR2A). P35363. CHO-K1 mHTR2A beta-arrestin complementation, luminescence; percent of 30 µM serotonin response. activation, % at 7.6 µM. 360,000 tested, 0.66% active. AID 624169;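 active means activation above a run cutoff, the mean activation of all tested compounds plus 3 SD, cut at about 14% in these data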;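 further: 0% = plate median of compound wells and 100% = 30 µM serotonin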
# MsrA act: activates bovine MsrA enzyme | activation, % at 10.6 µM | purified bovine MsrA, absorbance read-out | 360,000 tested, 0.3% active; in the data active means activation above about 7.5%;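 further: 0% = vehicle and 100% = reference activator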
# MsrA inhibitor: inhibitors of bovine MsrA; purified bovine MsrA, absorbance read-out; inhibition, % at 15.5 µM; 360,000 tested, 0.75% active;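 further: 0% = vehicle wells with enzyme and 100% = reference inhibitor wells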
# MsrA conf: bovine MsrA inhibition, confirmed; shares compounds with MsrA inhibitor; purified bovine MsrA, absorbance read-out; inhibition, % at 15.5 µM; 2,300 tested, 41% active;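 further: coupled to thioredoxin reductase with NADPH and selenocystamine and DMSO as substrate; 0% = vehicle only and 100% = full effect of reference inhibitor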
# Starred values were filed as active, the others as inactive; · = no result shown. This is a sample that favours compounds with a hit; in the whole collection about 4.4% have one here. Unless noted, no stated cut-off is given here; in the data, active means inhibition above about 4.5%; inactive means the rest.
SMILES,Tb MetRS inh,AHR activator,AI-2 QS mod,m5-HT2A agonist,MsrA act,MsrA inhibitor,MsrA conf
C#CCOCCOCCOCCNc1nc(N2CCN(C(=O)Cn3cc(CCO)nn3)CC2)nc(N2CCN(C(=O)[C@H](Cc3ccc(O)cc3)n3cc(CCO)nn3)CC2)n1,0,·,·,-4,-1,0,·
CCOC(=O)c1csc(NC(=O)c2cc(=O)c3ccccc3o2)n1,-1,6,8,5,-8,4.7*,4
CC(=O)c1cccc(Oc2cc(NN3CCCCC3)c([N+](=O)[O-])cc2[N+](=O)[O-])c1,0,4,27,8,-4,18*,12*
Cc1ccc(C2=N/C(=C\N(C)C)C(=O)O2)cc1,-1,7,15,2,-7,5.2*,5.5*
CC(NC(=O)COC(=O)C1=NN(c2ccccc2)C(=O)CC1)c1ccccc1 (centres undefined),0,·,·,6,-8,0,·
CCOC(=O)c1c(C)[nH]c(C)c1-c1ccccc1OC,-1,-3,-2,2,-4,1,·
NC1=NC(=O)/C(=C/c2ccsc2)S1,0,2,25,0,-6,5.7*,4
CN(C)c1ccc(/C=N/Nc2cccc(C(=O)O)c2)cc1,-1,-1,7,4,-4,5.1*,4
Cc1ccc(S(=O)(=O)/N=C2\C=C(NS(=O)(=O)c3ccccc3)C(=O)c3ccccc32)c(C)c1,-1,·,·,8,-8,-1,·
CC1(C)CC(N2CCCCC2)=CC(=[N+]2CCCCC2)C1,1,0,-11,1,-8,10*,8.1*
C[C@@H]1CN([C@@H](C)CO)C(=O)CCCn2nncc2CO[C@@H]1CN(C)C(=O)Nc1ccc(C(C)(C)C)cc1,-1,·,·,2,-4,1,·
Cc1cc(NC(=O)c2cccs2)n(-c2ccccc2)n1,-1,0,22,0,-13,-1,·
O=C(NCC1CCN(C(=O)C(=O)c2cc3ccccc3o2)CC1)c1ccc2c(c1)OCCCO2,·,·,·,·,·,1,·
O=C(CN1CCN(Cc2ccccc2)CC1)N/N=C\C=C/c1ccco1,0,8,15,1,-14,6.9*,5.5*
O=c1oc2ccccc2c(NCc2ccccc2F)c1[N+](=O)[O-],-1,10,17,-1,-8,8.8*,7.2*
COc1cc(N/N=C/c2ccccc2O)ncn1,0,17,9,0,-4,4,·
CSc1ccc(/C=C/C(=O)OCC(=O)NC2CC2)cc1,0,1,·,-4,-4,5.0*,3
COc1ccc(NS(=O)(=O)c2ccc(N3C(=O)CCC3=O)cc2)cc1,0,0,14,-1,-2,1,·
Oc1ccc(/C=N/Nc2ncnc3nc[nH]c23)cc1,0,4,24,-5,-6,6.9*,5.6*
CC1=CC(=O)[C@@H](O)[C@@H](c2ccccc2Br)N1C,0,·,·,4,-5,5.3*,4
CCCCN(S(=O)(=O)c1ccccc1)S(=O)(=O)c1ccccc1,0,0,17,-4,0,0,·
Nc1ccc(C=Cc2ccc(N)cc2)cc1,-1,·,·,8,-15,5.2*,4
O=C(C1CC(=O)N(c2ccc3c(c2)OCCO3)C1)N1CCN(Cc2ccccc2F)CC1 (centres undefined),0,-1,·,-2,1,-1,·
C[C@@H]1C=CCCO[C@]12C(=O)N(Cc1ccccc1C(F)(F)F)c1ccccc12,·,·,·,·,·,2,·
COc1ccc(Oc2nc(-c3cccnc3)nc3ccccc23)cc1,0,4,15,1,-3,-1,·
SMILES,Tb MetRS inh,AHR activator,AI-2 QS mod,m5-HT2A agonist,MsrA act,MsrA inhibitor,MsrA conf
Cc1cc(/C=C(\C#N)C(=O)NCc2ccco2)c(C)n1-c1ccc(C(=O)O)cc1,0,-4,24,1,-3,6.8*,3
CCc1ccccc1OCC(=O)Nc1cc(S(=O)(=O)N(CC)CC)ccc1N1CCOCC1,0,-1,·,-4,1,0,·
Cn1c(/C=N/NC(=O)c2ccccc2Br)nc2ccccc21,-1,-2,25,-1,-2,5.3*,3
O=C(N/N=C/c1ccc([N+](=O)[O-])cc1)c1cccs1,0,-1,26,-4,-4,5.4*,5.0*
O=C(NCCN1CCOCC1)c1ccc(F)cc1,0,-7,35,7,-5,0,·
Cn1cnnc1SCc1ccc(C(=O)N/N=C/c2cccs2)cc1,-1,5,18,0,-7,4.7*,1
COc1cc2c(cc1OC)-c1cc(Nc3ccccc3Br)nc(=O)n1CC2,-1,3,31,-3,-4,7.5*,5
CCOc1cc(/C=N/NC(=O)N/N=C/c2ccc(O)c(OCC)c2)ccc1O,·,8,22,·,·,5.5*,4
CCOc1ccc2[nH]c3c(NCCCOC)ncnc3c2c1,2,·,8,-7,-2,2,·
Cc1nc2ccc(NC(=O)c3ccc(Cl)c(NC(=O)c4cccs4)c3)cc2s1,-2,27,33,1,-12,1,·
O=C1OCCN1C(=O)[C@H]1[C@H](c2ccc([N+](=O)[O-])cc2)C(c2cccc(Cl)c2)=NN1c1ccc(Br)cc1,0,·,·,1,-4,1,·
Cc1ccc(C)c(N2CCN(S(=O)(=O)c3c(C)[nH]c(C)c3C(=O)N3CCCCC3)CC2)c1,0,30,19,4,-2,-1,·
O=C(N/N=C/c1ccccc1OC(F)F)c1cc(-c2ccncc2)nc2ccccc12,1,25,10,1,-2,1,·
COc1ccc(N(CCC#N)C(=O)/C(C#N)=C/c2cccs2)cc1,0,0,17,-2,-4,5.5*,2
Oc1ccc(/C=N/Nc2ccc(C(F)(F)F)cn2)cc1,0,-1,19,-8,1,5.5*,3
COC(=O)N(C)C[C@H]1OCc2cn(nn2)CCCC(=O)N([C@H](C)CO)C[C@@H]1C,·,·,·,·,·,1,·
CC(/C=C/c1ccc2c(c1)OCO2)=N/NC(=O)c1cccnc1,1,46,30,-1,-4,7.2*,5.5*
COc1ccccc1NS(=O)(=O)c1ccc(N/N=C/c2ccccc2OCC(=O)O)c([N+](=O)[O-])c1,0,1,61,-2,-4,5.4*,3
CN(C)/C=C1\N=C(c2cccs2)OC1=O,-1,0,-7,5,-8,7.7*,5.5*
CN(C)c1ccc(/C=N/NC(=O)c2cc(=O)[nH]c3ccccc23)cc1,0,4,18,-4,-2,7.1*,5
CC1(COS(N)(=O)=O)CCCCC1,0,-1,2,2,2,·,·
